High-throughput results (PubChem BioAssay)
Hits are enriched below; roughly 1.9% of the tested compounds scored in any of these assays.
RAD54 branch = inhibitors of human RAD54 branch migration, primary screen, biochemical, fluorescence, single point; DNA repair and recombination protein RAD54-like (Homo sapiens), Q92698; AID 602329, 2012; inhibition, % at 10.4 µM; hit rate 0.14% among 360,000; RAD54 Holliday junction branch migration, FAM/BHQ fluorescence;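 active = mean normalized replicate activity at least 40 and at least half of replicates scoring 40 or more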;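 note: 0% = median of neutral control wells and 100% = median of positive control wells; inhibitors cause a drop in the FAM fluorescence signal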
PglD DTNB = C. jejuni PglD acetyltransferase inhibitors, primary screen, biochemical, DTNB colorimetric, single point; purified PglD enzyme, DTNB colorimetric CoA detection; inhibition, % at 12.5 µM; hit rate 0.098% among 360,000; in the data active = inhibition above about 16%, passing the limit was not always enough
RAD52 inh = RAD52 DNA annealing inhibitors, primary screen, biochemical, FRET, single point, set 2. DNA repair protein RAD52 homolog (Homo sapiens), P43351. recombinant RAD52 DNA annealing, FRET fluorescence. inhibition, % at 18.7 µM. hit rate 0.46% among 360,000. AID 651710, 2012;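 active = every replicate showing at least 50% inhibition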
Target sequence (P43351 whole entry, looked up): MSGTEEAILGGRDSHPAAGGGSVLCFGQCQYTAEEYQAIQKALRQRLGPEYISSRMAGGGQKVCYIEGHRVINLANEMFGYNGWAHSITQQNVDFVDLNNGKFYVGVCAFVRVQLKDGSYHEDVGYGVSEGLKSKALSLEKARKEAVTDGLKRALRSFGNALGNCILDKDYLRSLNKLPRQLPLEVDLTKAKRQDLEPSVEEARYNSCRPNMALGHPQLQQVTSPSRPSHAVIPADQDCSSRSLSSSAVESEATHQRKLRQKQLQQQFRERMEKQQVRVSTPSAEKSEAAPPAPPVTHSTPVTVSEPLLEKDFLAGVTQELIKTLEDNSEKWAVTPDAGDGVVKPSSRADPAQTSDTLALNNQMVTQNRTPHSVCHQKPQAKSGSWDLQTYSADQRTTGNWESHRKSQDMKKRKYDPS
Ecoli rRNA inh = reduced GFP signal of wild-type E. coli, primary screen, bacterial rRNA inhibitor project, GFP/RFP fluorescence, OD600, single point | E. coli WT GFP vs humanized-ribosome RFP mutants, 24 h; stronger effect = lower value; DMSO median 0, no signal -100 | AID 720706, 2013 | GFP signal change (wild-type ribosome), % (concentration not given with the values) | hit rate 1.6% among 350,000;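 active = significant combined selectivity score with lowered wild-type GFP, culture density cut under 30%, mutant RFP and density less affected; inactive = any of these conditions unmet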
Cneo AK release = Cryptococcus neoformans cell lysis inducers, primary screen, AK release luminescence, single concentration; AID 651654, 2012; hit rate 0.2% among 360,000; lysis activity, % at 15 µM; C. neoformans lysis, adenylate kinase release luminescence, 4 h; normalised: neutral wells 0, clomiphene wells 100;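 active = mean lysis activity across replicates of at least 80%, whatever share of replicates individually reach that level; inactive = mean lysis activity below 80%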
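Material – log-phase Cryptococcus neoformans yeast cells · Input – 5 × 10^6 yeast cells/mL · Medium – fresh YPD growth medium · Doses – single compound concentration per well · Timing – static 4 h at 37 °C with compound, 1 h detection · Detection – adenylate kinase release luminescence · Read-out – signal increase indicating cell lysis · Control set – Clomiphene as positive lysis control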
An asterisk follows results filed as active; . = no result shown; ! = repeats disagree.

SMILES	RAD54 branch	PglD DTNB	RAD52 inh	Ecoli rRNA inh	Cneo AK release
CCNC(=O)[C@H]1[C@H](CO)[C@H]2Cn3c(ccc(-c4cccc(C(=O)N(C)C)c4)c3=O)[C@@H]1N2	.	.	2	1	.
COc1ccc(C)cc1N(C(=O)c1ccc(C#N)cc1)C1=NC(C)(C)CS1	4	-5	-11	10	12
CNC[C@@H]1Oc2cc(C#Cc3ccc(OC)cc3)ccc2S(=O)(=O)N([C@@H](C)CO)C[C@H]1C	-2	2	49	1	-1
Cc1noc(C)c1NC(=O)N(C)C[C@H]1Oc2ccc(NC(=O)C3CC3)cc2CC(=O)N([C@@H](C)CO)C[C@H]1C	12	-1	4	4	117*
COc1ccc2c3c(n(C)c2c1)[C@H](CO)N(C(=O)c1ccc(F)cc1)CC31CCN(CC2CC2)CC1	.	.	.	2	.
CCCc1cn(CC[C@@H]2CC[C@H](NS(=O)(=O)c3ccc(-c4ccccc4)cc3)[C@H](CO)O2)nn1	-3	-1	8	0	-1
Cc1noc(C)c1NC(=O)Nc1ccc2c(c1)C(=O)N([C@H](C)CO)C[C@@H](C)[C@@H](CN(C)CC1CCCCC1)O2	1	0	16	1	-2
CNC[C@@H]1OCCCC[C@H](C)Oc2ccc(NC(=O)c3ccccc3)cc2C(=O)N([C@@H](C)CO)C[C@@H]1C	6	-41	-68	1	82*
COc1cc(/C(C)=N/Nc2ccc(C(=O)O)cc2)cc(OC)c1OC	-8	-1	.	.	1
COc1ccccc1CNC(=O)C[C@@H]1CC[C@@H]2[C@H](COc3ccc(NC(C)=O)cc3C(=O)N2C)O1	0	1	.	4	101*
CO[C@H]1CN(C)C(=O)c2cc(NC(C)=O)ccc2OC[C@H](C)N(Cc2cccc(F)c2)C[C@@H]1C	-4	-1	4	-1	87*
COc1ccc(Cn2c(O)c(C=Nc3ccc(C)cc3)c3ccccc3c2=O)cc1	6	-5	-23	11	-6
C[C@H]1CN([C@@H](C)CO)C(=O)c2cccc(NC(=O)Nc3ccccc3)c2O[C@@H]1CN(C)C	1	-1	19	0	-4
CS(=O)(=O)N1C[C@@H](O)COC[C@@H]2O[C@H](CC(=O)NCc3ccc(-c4ccccc4)cc3)CC[C@H]21	-24	3	36	-3	1
COc1cc(/C=C(\C#N)C(=O)NCCc2ccccc2)cc(OC)c1O	.	.	-453	-31*	.
O=C(Nc1csc([N+](=O)[O-])c1)Nc1c(Cl)cccc1Cl	-3	2	-27	-32*	-2
COC(=O)c1cc(-c2cccs2)nn1-c1ccccc1	.	.	-7	-29*	.
O=C(CSc1nc(C2CCCCC2)nc2ccccc12)N1CCCC1	.	.	-11	-18*	.
O=C(Nc1cccc(S(=O)(=O)N2CCCCC2)c1)c1ccc(Cl)nc1	3	-1	-25	-24*	0
C[C@@H]1CN([C@@H](C)CO)C(=O)Cc2cc(NC(=O)NC3CCCCC3)ccc2O[C@@H]1CN(C)C(=O)Nc1ccccc1	3	0	-1	4	-9
CCCC#Cc1cnc2c(c1)C(=O)N([C@H](C)CO)C[C@H](C)[C@H](CN(C)C(=O)Nc1cccc(F)c1)O2	-8	-1	-1	-1	1
O=c1oc2ccccc2c(NCc2ccc(Cl)cc2)c1[N+](=O)[O-]	-8	5	-16	-39*	-17
CCN(CC)c1ccc(N=Cc2ccccc2[N+](=O)[O-])cc1	5	1	25	-32*	0
O=C(C[C@@H]1CC[C@@H]2[C@H](COC[C@H](O)CN2Cc2cccc(C(F)(F)F)c2)O1)NCc1ccccc1	-4	-1	-7	-6	97*
COCC(=O)NC[C@@H]1N[C@@H](CO)[C@H]1c1ccc(C2=CCCC2)cc1	4	1	.	5	93*
SMILES	RAD54 branch	PglD DTNB	RAD52 inh	Ecoli rRNA inh	Cneo AK release
CCCCN(Cc1cc2cc(OC)ccc2[nH]c1=O)S(=O)(=O)c1ccc(C)cc1	-21	5	-4	-10	2
CN(C)CCNc1nc(S(=O)(=O)c2ccccc2)c(Cl)s1	.	.	-9	4	.
O=C(O)c1ccccc1Nc1ccccc1	-1	0	-7	.	0
CCc1nnc(NC(=S)Nc2ccccc2)s1	.	.	1	-1	.
COc1ccccc1NC(=O)c1c(C)nn(-c2ccccc2)c1Cl	-2	-2	-6	-36*	0
Cc1ccc(C2=NN3C(C(=O)c4ccccc4)Oc4ccccc4C3C2)cc1 (configuration not stated)	-2	0	.	.	0
CCOc1ccccc1N(C(=O)c1ccccc1Cl)C1=NC(C)(C)CS1	-2	.	-8	-23*	-2
Cc1ccc(NC(=S)N=Nc2c(O)[nH]c3ccccc23)cc1	.	.	-2	5	.
C/C(=N\NC(=O)COc1ccccc1-c1ccccc1)c1ccccn1	-3	-1	-26	-49*	0
CNC[C@H]1Oc2c(NS(=O)(=O)c3cccs3)cccc2C(=O)N([C@H](C)CO)C[C@@H]1C	-2	-3	2	2	96*!
CN(C)CC#Cc1ccc([C@@H]2[C@H]3CN(C(=O)Nc4ccccc4F)CCCCN3[C@H]2CO)cc1	10	-6	42	0	1
O=C(Cc1cccc(NC(=O)C2CCN(C(=O)C3CCCC3)CC2)c1)Nc1cccc(C(=O)N2CCCC2)c1	-5	4	-24	-21*	5
C=C(C)COc1ccc2c(CC)cc(=O)oc2c1	.	.	-11	-10	.
C[C@@H]1CN([C@@H](C)CO)C(=O)c2cc(NC(=O)c3ccncc3)ccc2O[C@@H](C)CCCCO[C@H]1CN(C)C(=O)c1ccccc1	5	-4	7	-1	0
